Experimental data from different studies.
Target: Mitogen-activated protein kinase 11 (MAPK11, Homo sapiens, UniProt Q15759)

`Nc1ncnc2occ(-c3ccc(NC(=O)Nc4cc(C(F)(F)F)ccc4F)cc3)c12` gave a remaining signal of 0% (cell-free assay, inhibitor; 20 µM).
`O=C1Nc2ccc(Cl)cc2C1=Cc1cc(Cl)c(O)c(Cl)c1` has a remaining signal of 99.2% (cell-free assay; 0.5 µM).
`Cn1c(=O)n(-c2ccc(C(C)(C)C#N)cc2)c2c3cc(-c4cnc5ccccc5c4)ccc3ncc21` has a remaining activity of 96% (enzyme activity, inhibitor; 10 µM).
For `CC(C)(O)[C@H]1CC[C@H](Nc2ccc3ncc(-c4cccc(C(F)(F)F)c4)n3n2)CC1`, the remaining activity was 103% (enzyme activity, inhibitor; 1 µM).
For `Cc1cc(-n2nc(Cc3cc(F)cc(C(F)(F)F)c3)nc2C)ccc1C(N)=O`, the remaining binding was 90% (cell-free assay, competition with immobilised ligand; 1 µM).
With `CNc1cccc2cc(C(=O)Nc3ccc(C(=O)O)cc3)c(=O)[nH]c12` the inhibition was -2.4% (enzyme activity, inhibitor; 10 µM).
`CN([C@@H]1CCc2c(CC(=O)O)c3ccccc3n2C1)S(=O)(=O)c1ccc(F)cc1` has a remaining binding of 88% (cell-free assay, competition with immobilised ligand; 1 µM).
The remaining signal of `Oc1cccc(-c2nc(N3CCOCC3)c3oc4ncccc4c3n2)c1` is reported as 103% (cell-free assay; 0.5 µM).
`Cn1c2c(c3ccc(Cl)c(Cl)c31)C(C#N)C1(CCOCC1)NC2=O` (centres unmarked) has a ΔTm of 0.4 °C (thermal stability, DSF; 10 µM).
`CCN(CC)c1ccc(C2=NNC(=O)CC2C)cc1[N+](=O)[O-]` (centres unmarked) gave a remaining activity of 97% (enzyme activity, inhibitor; 10 µM).
With `COc1cc(/C=C/C(=O)CC(=O)/C=C/c2ccc(O)c(OC)c2)ccc1O` the activity vs control was 101% (enzyme activity, inhibitor; 1 µM).
`CCC(=O)N[C@@H]1CC[C@H](C(=O)N(C)c2ccc(-c3nc4ccccc4o3)cc2)C1` has a remaining binding of 83% (cell-free assay, competition with immobilised ligand; 1 µM).
`Cn1c2c(Cl)c(Cl)ccc2c2cn[nH]c(=O)c21` has a ΔTm of 0.1 °C (thermal stability, DSF; 10 µM).
With `O=C(Nc1cnc(Oc2ccc(F)cc2)nc1)N1CCc2ncccc2[C@@H]1c1ccc(F)cc1` the remaining binding was 84% (cell-free assay, competition with immobilised ligand; 1 µM).
For `CNCc1ccc(-c2cc(-c3nc(-c4ccc(S(=O)(=O)C(C)C)cc4)cnc3N)on2)cc1`, the inhibition was 11% (enzyme activity, inhibitor; 2 µM).
With `CC(C)(C)c1nc2c(s1)c1nc(N)ncc1c1ccc(NS(=O)(=O)c3c(F)cccc3F)c(F)c12` the remaining activity was 101% (enzyme activity, inhibitor, radiometric; 1 µM).
`CCC1(CC)NC(=O)c2c(c3ccc(Cl)c(Cl)c3n2C)C1C#N` (centres unmarked) gave a ΔTm of 0.1 °C (thermal stability, DSF; 10 µM).
The remaining activity of `O=C(Nc1cnn(-c2csc(C(=O)NC3COC3)c2)c1)Nc1ccccc1Cl` is reported as 101% (enzyme activity, inhibitor; 5 µM).
The inhibition of `COc1cccc2c(NCc3ccccc3)nc(-n3c(N)nc4ccccc43)nc12` is reported as -9.6% (target engagement in cells, inhibitor, chemoproteomics; 20 mM).
`O=C(N1CCS(=O)(=O)CC1)N1C[C@H](c2ccc(OC(F)(F)F)cc2)C[C@H](c2nc(C3CC3)no2)C1` has a remaining binding of 100% (cell-free assay, competition with immobilised ligand; 1 µM).
With `N#CCCc1ccc2c(c1)-c1[nH]c3ccc([N+](=O)[O-])cc3c1CC(=O)N2` the remaining signal was 101% (cell-free assay; 0.5 µM).
The inhibition of `CCCS(=O)(=O)Nc1ccc(F)c(C(=O)c2c[nH]c3ncc(-c4ccc(Cl)cc4)cc23)c1F` is reported as less than 10% (enzyme activity, inhibitor; 1 µM).
`CCN(CC)CCNC(=O)c1c(C)[nH]c(/C=C2\C(=O)Nc3ccc(F)cc32)c1C` gave an inhibition of 3% (enzyme activity, inhibitor; 10 µM).
`COc1ccc2c(O[C@@H]3C[C@H]4C(=O)N[C@]5(C(=O)O)CC5/C=C\CCCCC[C@H](NC(=O)OC5CCCC5)C(=O)N4C3)cc(-c3csc(NC(=O)C(C)C)n3)nc2c1C` (some centres unmarked) gave a remaining binding of 100% (cell-free assay, competition with immobilised ligand; 1 µM).
With `Cc1ccc(Nc2nccc(N(C)c3ccc4c(C)n(C)nc4c3)n2)cc1S(N)(=O)=O` the inhibition was -6% (enzyme activity, inhibitor; 0.3 µM).
The ΔTm of `Cn1c2c(c3ccc(Cl)c(Cl)c31)C(C#N)C(C)(C)NC2=O` (centres unmarked) is reported as 0.8 °C (thermal stability, DSF; 10 µM).
`CCCOc1ccc(OC)c(F)c1C(=O)c1ccc(C(=O)N[C@@H]2CNC[C@H]2NC(=O)c2ccc3[nH]ncc3c2)cc1` gave a remaining activity of 96% (enzyme activity, inhibitor; 10 µM).
The remaining activity of `COc1cc(Cl)c(C(=O)N[C@@H](CN[C@H]2CC[C@@H](N)CC2)Cc2ccc(C#N)cc2)cc1-c1ccc(CN[C@H](C)c2ccc(C)cc2)o1` is reported as 92% (enzyme activity, inhibitor; 1 µM).
With `CC(C)(C)C(=O)c1sc(NC2CCCCC2)nc1N` the remaining activity was 82% (enzyme activity, inhibitor; 10 µM).
`Cc1cc(NC(=O)c2cccc3cc(-c4cccc5[nH]nc(N)c45)ccc23)ccc1F` gave an activity vs control of 69% (enzyme activity, inhibitor; 0.1 µM).
`COc1cc2c(Nc3ccc(Br)cc3F)ncnc2cc1OCC1CCN(C)CC1` has a remaining signal of 97.1% (cell-free assay; 0.5 µM).
For `CS(=O)(=O)Nc1cccc(-c2csc(NC(=O)CSc3nc4nccnc4c(=O)n3CCc3ccccc3)n2)c1`, the inhibition was 7% (enzyme activity, inhibitor; 10 µM).
The remaining binding of `O=C(Nc1ccc(Oc2ccc(F)cc2)cc1)N1CCc2ncccc2[C@H]1c1ccc(F)cc1` is reported as 100% (cell-free assay, competition with immobilised ligand; 1 µM).
`Cn1c2c(c3ccccc31)C(C#N)C(C)(C)NC2=O` (centres unmarked) gave a ΔTm of -0.7 °C (thermal stability, DSF; 10 µM).
`O=C(O)[C@H]1[C@H](Cn2nnc3ccccc3c2=O)CC[C@@H]1C(=O)c1ccc(OCCC2CCOCC2)cc1` gave a remaining binding of 78% (cell-free assay, competition with immobilised ligand; 1 µM).
`COc1cc(Nc2cnc(C#N)c(O[C@H](C)CN(C)C)n2)ncc1-c1cnn(C)c1` gave a remaining activity of 96% (enzyme activity, inhibitor, radiometric; 1 µM).
`Cn1c2c(c3ccc(Cl)c(Cl)c31)C(C#N)C1(CCCC1)NC2=O` (centres unmarked) has a ΔTm of 0.9 °C (thermal stability, DSF; 10 µM).
With `COc1cc2ncnc(Nc3ccc(Oc4ccccc4)cc3C)c2cc1OC` the inhibition was 5% (enzyme activity, inhibitor; 1 µM).
